Screens as filed in PubChem.
A selection: hits, their analogues and other compounds. The true share with any hit is near 2%.
Exocytosis inh: LAMP-1 surface exposure blockers, TALL-104 cells – cell-based, flow cytometry, MLPCN library, primary screen. TALL-104 LAMP-1 surface exposure; cells stimulated with thapsigargin and PMA. inhibition, % at 10 µM. actives 0.66% (n = 360,000). AID 651702, 2012;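 active = inhibition above about 55%, limit read from the data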
MT1-MMP act inh: blockers of MT1-MMP proenzyme processing, primary screen, HT1080 RFP-PRO-GFP cells, GFP/RFP fluorescence | AID 651647, 2012 | GFP/RFP ratio fluorescence, overnight; percent of plate control window, DMSO zero | actives 0.061% (n = 360,000) | GFP/RFP ratio change, % at 20 µM | Matrix metalloproteinase-14 (Homo sapiens), P50281;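 active = GFP/RFP ratio change of at least 30% with cell ATP level not reduced by more than half and red fluorescence within 50% of control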
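Assay system: HT1080 RFP-PRO-GFP cells. Benchmarks: DMSO vehicle wells and RFP-L50D-GFP reporter cell wells. Times: overnight cell settling, then overnight compound exposure, 37 °C, 5% CO2. Compound: 20 µM single dose, 1% DMSO. Read-out basis: GFP/RFP fluorescence ratio.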
VLA-4 inh: inhibition in human VLA-4 binding assay, primary screen, VLA-4 allosteric modulator project, MLPCN library, flow cytometry, VLA-4 expressing cells; actives 0.2% (n = 330,000); ligand binding flow cytometry; inhibition, % (about 7 µM as worked out from the volumes in the protocol); Integrin alpha-4 (Homo sapiens), P13612; in the data active = inhibition above about 50%
Target sequence (P13612 whole entry, looked up): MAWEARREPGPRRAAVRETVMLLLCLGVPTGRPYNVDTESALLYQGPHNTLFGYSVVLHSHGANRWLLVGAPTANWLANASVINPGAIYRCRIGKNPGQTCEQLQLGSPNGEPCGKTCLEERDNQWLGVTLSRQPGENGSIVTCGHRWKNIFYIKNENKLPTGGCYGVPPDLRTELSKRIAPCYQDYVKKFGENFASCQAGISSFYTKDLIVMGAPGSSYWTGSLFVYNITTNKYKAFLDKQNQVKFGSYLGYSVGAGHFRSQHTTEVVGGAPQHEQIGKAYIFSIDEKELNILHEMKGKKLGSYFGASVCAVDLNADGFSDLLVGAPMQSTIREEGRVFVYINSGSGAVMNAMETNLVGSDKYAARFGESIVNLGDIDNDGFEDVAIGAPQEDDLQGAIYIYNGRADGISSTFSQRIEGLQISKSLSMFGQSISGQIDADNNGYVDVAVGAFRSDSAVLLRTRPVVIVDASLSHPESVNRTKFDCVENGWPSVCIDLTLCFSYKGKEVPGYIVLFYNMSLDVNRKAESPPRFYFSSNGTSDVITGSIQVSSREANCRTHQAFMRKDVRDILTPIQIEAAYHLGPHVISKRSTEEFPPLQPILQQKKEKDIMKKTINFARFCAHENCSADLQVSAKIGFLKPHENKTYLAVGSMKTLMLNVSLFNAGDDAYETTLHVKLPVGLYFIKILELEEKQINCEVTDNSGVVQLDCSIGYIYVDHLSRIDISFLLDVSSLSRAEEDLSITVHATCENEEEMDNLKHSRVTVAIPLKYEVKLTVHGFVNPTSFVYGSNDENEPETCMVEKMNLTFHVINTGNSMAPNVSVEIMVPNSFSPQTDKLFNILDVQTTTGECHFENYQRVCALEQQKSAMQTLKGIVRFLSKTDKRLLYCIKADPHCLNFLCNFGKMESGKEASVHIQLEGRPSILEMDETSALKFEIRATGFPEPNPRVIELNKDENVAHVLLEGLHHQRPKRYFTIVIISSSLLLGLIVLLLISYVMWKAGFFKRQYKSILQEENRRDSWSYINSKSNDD
ABCB6 inh 2: ABCB6 transporter inhibitors, primary screen, K562-ABCB6 cells, flow cytometry, MLPCN library | K562-ABCB6 porphyrin accumulation, 1 h; active compounds read low | fluorescence ratio to DMSO, % at 10 µM | actives 0.19% (n = 360,000);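 active = fluorescence ratio to DMSO below 75%, the collection mean minus 3 SD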;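 note: signal is porphyrin accumulated inside mitochondria; 100% equals median channel fluorescence of DMSO control wells; lower ratio means ABCB6 inhibition with less porphyrin fluorescence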
DAGLB inh: DAGLB lipase inhibitors, primary screen, biochemical, fluorescence, HTS | inhibition, % at 5.17 µM | HEK293T DAGLB membrane lysate, EnzChek fluorogenic substrate | Diacylglycerol lipase-beta (Homo sapiens), Q8NCG7 | actives 0.059% (n = 340,000); in the data active = inhibition above about 34%;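 note: 0% = enzyme with vehicle and 100% = wells lacking enzyme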
FGF22 binding: binders of human FGF22 protein, primary screen, FGF22 synaptogenesis inhibitor project, biophysical, thermal shift, single point. Fibroblast growth factor 22 (Homo sapiens), Q9HCT0. recombinant FGF22 thermal shift, SYPRO orange fluorescence; percent of sucrose octasulfate shift, DMSO zero. activity (Tm shift, normalised), % at 9.99 µM. actives 1.5% (n = 340,000);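 active = mean Tm shift, scaled 0 neutral to 100 positive control, at about 1.3% or above, every replicate too, limit read from the data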
Active calls of the source: *; i = inactive; . = no result shown.

SMILES | Exocytosis inh | MT1-MMP act inh | VLA-4 inh | ABCB6 inh 2 | DAGLB inh | FGF22 binding
C[C@H]1CN([C@@H](C)CO)C(=O)c2cc(-c3ccccc3)cnc2O[C@@H]1CN(C)Cc1ccc(C(=O)O)cc1 | . | . | . | . | . | 0
C[C@@H]1CN([C@H](C)CO)C(=O)c2cc(NC(=O)CCCN(C)C)ccc2O[C@@H]1CN(C)C | . | . | . | . | . | 0
CN(C)/C=N/c1nc2ncc(-c3ccc(Cl)cc3)c(/N=C/N(C)C)n2n1 | -3 | 1 | 10 | 104 | -2 | 43*
CC1=CC2C(C(O)CC3(C)C2CC(C)C32OCOC23COCO3)C2(C)C/C(=C\O)C(=O)C=C12 (centres undefined) | 72* | -26 | . | 93 | 10 | 0
COC(=O)[C@]1(Cc2ccccc2)N[C@H](CN(C)C(=O)COc2ccccc2)[C@@H]2C(=O)N(C)C(=O)[C@@H]21 | -3 | 2 | 25 | 99 | -2 | 43*
CC(=O)Nc1c(O)nc(SC/C=C/CSc2nc(O)c(NC(C)=O)c(=O)[nH]2)[nH]c1=O | -2 | 0 | 19 | 118 | 0 | 43*
O=C(c1cccs1)N1CCN=C1SCc1ccc(Cl)cc1 | -2 | 0 | -8 | 89 | -1 | 0
CCC(C(=O)Nc1cccc(C(=O)O)c1C)c1ccccc1 (centres undefined) | 22 | 1 | 10 | 107 | -2 | 43*
Cc1[nH]c2ccccc2c1/C=N/Nc1ccccc1[N+](=O)[O-] | -3 | 11 | 12 | 95 | 25 | 1.9*
Cc1noc(C)c1NC(=O)N(C)C[C@@H]1OCCCC[C@H](C)Oc2ccc(NS(=O)(=O)c3cn(C)cn3)cc2C(=O)N([C@@H](C)CO)C[C@@H]1C | . | . | . | . | . | 0
CCCN(C)C[C@@H]1Oc2cc(C#CCOC)ccc2S(=O)(=O)N([C@@H](C)CO)C[C@@H]1C | . | . | . | . | . | 0
C[C@@H]1CN([C@H](C)CO)S(=O)(=O)c2ccc(Br)cc2O[C@H]1CN(C)Cc1cccnc1 | . | . | . | . | . | 0
Cc1ccc(C(=O)N/N=C\C=C\c2ccc(Br)cc2)cn1 | 5 | 3 | 10 | 103 | 0 | 43*
COc1cccc(/C=N/NC(=S)NCCc2ccccc2)c1 | 58* | 0 | 19 | 98 | -4 | 0
OC[C@H]1[C@H](c2ccc(Br)cc2)[C@H]2CN(Cc3ccccn3)CCCCN21 | . | . | . | . | . | -1
OC(CNC1CCCc2ccccc21)COc1c(Cl)cccc1Cl (centres undefined) | -2 | 2 | 3 | 99 | -1 | 44*
COc1ccc(N(C)C(=O)Cc2c(C(=O)O)[nH]c3ccccc23)c(OC)c1 | -1 | -5 | 6 | 106 | 0 | 44*
CC(Nc1ccccc1N1CCCCC1)C(=O)N1CCc2ccccc21 (centres undefined) | 4 | -6 | 13 | 98 | -2 | 43*
C/C=C/c1ccc2c(c1)O[C@H](CN(C)C(=O)Nc1cc(F)ccc1F)[C@@H](C)CN([C@H](C)CO)S2(=O)=O | . | . | . | . | . | 0
CCN(CC)CCNC(=O)c1ccc(NC(=O)/C=C/c2ccc3ccccc3n2)cc1 | -1 | -10 | 0 | 111 | 4 | 1.6*
O=C(c1cc([N+](=O)[O-])cc([N+](=O)[O-])c1)N1CCCc2ccccc21 | -2 | 6 | 14 | 96 | 0 | 43*
C=CCc1cc(/C=C2/NC(=O)NC2=O)cc(OCC)c1O | 3 | 6 | 0 | 102 | -2 | 43*
O=S(=O)(c1ccccc1)N1C[C@@H]2[C@H](c3ccccc31)[C@@H](CO)N2Cc1ccccc1 | . | . | . | . | . | 0
CCOc1cc(/C=C2\C(=O)N(c3ccc(C(N)=O)cc3)N=C2C)ccc1OC(=O)c1cccs1 | 31 | 1 | 4 | 100 | 3 | .
CC(CC(=O)O)CC(=O)Nc1cccc([N+](=O)[O-])c1 (centres undefined) | 2 | 0 | 10 | 101 | 1 | 43*
SMILES | Exocytosis inh | MT1-MMP act inh | VLA-4 inh | ABCB6 inh 2 | DAGLB inh | FGF22 binding
Clc1ccc2nc3c4ccccc4cnn3c2c1 | -3 | -1 | -3 | 101 | -3 | 43*
C[C@H](CO)N1C[C@H](C)[C@@H](CN(C)Cc2ccc(F)cc2)Oc2ncc(-c3ccncc3)cc2C1=O | . | . | . | . | . | 0
CS(=O)(=O)N(CC(=O)Nc1ccc(S(=O)(=O)N2CCCC2)cc1)c1ccccc1 | 0 | -5 | 16 | 102 | -3 | 43*
COc1ccccc1N1CCN(CC(=O)NC(=O)NCc2ccccc2)CC1 | -5 | 4 | . | 94 | -3 | 43*
O=C(C[C@H]1CC[C@H]2[C@@H](COC[C@@H](O)CN2C(=O)C2CCOCC2)O1)NCc1ccncc1 | . | . | . | . | . | 0
COc1cc(C(=O)OCC(=O)NCCC2=CCCCC2)cc(OC)c1OC | -6 | 1 | . | 94 | -1 | 1
CN(C)c1ccc(C(=S)N2CCCCC2)cc1 | 4 | 2 | 4 | 98 | -2 | 43*
[O-][n+]1c(/C=C/c2ccccc2)ccc2ccccc21 | 87* | 1 | 5 | 95 | -1 | 0
CCCNC(=O)N1C[C@@H](O)COC[C@@H]2O[C@@H](CC(=O)N[C@H]3CCN(Cc4ccccc4)C3)CC[C@H]21 | . | . | . | . | . | 0
COc1ccc(-c2cn(CC[C@@H]3CC[C@@H](NC(=O)NC(C)C)[C@H](CO)O3)nn2)cc1 | . | . | . | . | . | 0
COc1ccc(NC(=S)N2CCC(NC(=O)c3ccc(F)cc3)CC2)cc1 | 8 | 2 | 13 | 98 | 3 | 0
C/C(=N/NC(=O)c1ccc(Cl)s1)c1ccc(NC(=O)COc2ccc(Cl)cc2)cc1 | 3 | 1 | -10 | 53* | 1 | .
CSc1ccc(S(=O)(=O)NCc2ccccc2Cl)cc1 | 2 | -1 | -8 | 89 | -3 | .
C[C@@H]1CN([C@@H](C)CO)C(=O)Cc2cc(NS(=O)(=O)c3ccc(F)cc3)ccc2O[C@H]1CN(C)CC1CCCCC1 | . | . | . | . | . | 0
CO[C@@H]1CN(C)C(=O)c2cc(NS(=O)(=O)c3ccccc3C)ccc2OC[C@H](C)NC[C@@H]1C | . | . | . | . | . | 0
CCS(=O)(=O)N1CC2(CN[C@@H](CO)c3c2c2ccc(OC)cc2n3C)C1 | . | . | . | . | . | 0
COc1ccc(NC(=O)c2ccc(-c3ccc(OC)cc3)s2)cc1 | 3 | . | 18 | 95 | 6 | 43*
